Results taken from ChEMBL document CHEMBL4000155, “Synthesis and Antileukemic Activities of Piperlongumine and HDAC Inhibitor Hybrids against Acute Myeloid Leukemia Cells” (J Med Chem, 2016).
pIC50: −log10 of the molar value. Values belong to the molecule of their own block, whether it stands above or below them. Active and inactive are the calls of the source. No cut-off for these calls is given here.

What was measured:
MOLM-13 = assay: Induction of cell death in human MOLM13 cells harboring wild type p53/FLT3-ITD mutant after 24 hrs by annexin V-FITC/PI staining based flow cytometry; type: functional
How it was run: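 MOLM-13 (p53 wt, FLT3-ITD) kept in RPMI 1640 with 20% FBS, 2 mM L-glutamine, penicillin/streptomycin, 37 °C, 5% CO2. Treated 24 h; vehicle DMSO < 0.1% v/v. Annexin V-FITC/PI flow cytometry, % Annexin V+ cells. Three independent experiments in triplicate; one representative shown. EC50 is the concentration giving 50% Annexin V+ cells relative to vehicle.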

U-937 [1] = assay: Induction of apoptosis in p53 null human U937 cells assessed as caspase 3 cleavage after 24 hrs by Western blot analysis; type: functional, cell-based
How it was run: (§1)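 U937 cells exposed for 24 h. Lysates with protease/phosphatase inhibitors were separated by SDS-PAGE, transferred to PVDF and probed for PARP and cleaved caspase-3, with β-actin as loading control.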

U-937 [2] = assay: Induction of apoptosis in p53 null human U937 cells assessed as PARP-1 cleavage at 2 uM after 24 hrs in presence of SAHA by Western blot analysis; type: functional, cell-based; how it was run: as §1
U-937 [3] = assay: Induction of cell death in p53 null human U937 cells at 1 to 4 uM after 24 hrs by annexin V-FITC/PI staining based flow cytometry; type: functional
How it was run: (§2)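 Human U937 AML cells (p53 null) in RPMI 1640 with 10% FBS, 2 mM L-glutamine, penicillin/streptomycin, 37 °C, 5% CO2. Exposed 24 h to compound alone or with SAHA; vehicle DMSO < 0.1% v/v. Annexin V-FITC/PI staining and flow cytometry, reported as % Annexin V+ cells. Three independent experiments in triplicate; one representative shown. EC50 taken as concentration giving 50% Annexin V+ cells versus vehicle.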

U-937 [4] = assay: Induction of cell death in p53 null human U937 cells assessed as combination index at 2 to 4 uM after 24 hrs in presence of SAHA by annexin V-FITC/PI staining based flow cytometry; type: functional
How it was run: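 Cells given SAHA and PL alone or together at 1:1 ratio for 24 h, then Annexin V-FITC/PI staining and flow cytometry. Combination index computed from the % Annexin V+ data; CI < 1 synergistic, = 1 additive, > 1 antagonistic. Triplicates, three independent experiments.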

U-937 [5] = assay: Induction of apoptosis in p53 null human U937 cells at 2 uM after 24 hrs in presence of SAHA by annexin V-FITC/PI staining based flow cytometry; type: functional; how it was run: as §2
[6] = Antiproliferative activity against human CMS cells after 72 hrs in presence of SAHA by MTT assay; type: functional, cell-based
How it was run: (§3)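 AML cell lines grown in RPMI 1640 with 10% FBS (20% for MOLM-13), 2 mM L-glutamine and penicillin/streptomycin at 37 °C, 5% CO2. Ara-C-resistant HL-60 and CMK sublines came from stepwise cytarabine selection and were kept in 600 nM or 300 nM cytarabine respectively. Cells were treated 72 h. MTT 0.05 mg/mL, 3 h at 37 °C, DMSO solubilization, absorbance at 570 nm. IC50 given ± SEM.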

U-937 [7] = assay: Antiproliferative activity against p53 null human U937 cells after 72 hrs in presence of SAHA by MTT assay; type: functional, cell-based; conditions: U-937, 72 h; how it was run: as §3
CMK = assay: Antiproliferative activity against Ara-C resistant human CMK cells after 72 hrs in presence of SAHA by MTT assay; type: functional, cell-based; how it was run: as §3
[8] = biological target: T1, Protein deacetylase HDAC6 (Homo sapiens) (UniProt Q9UBN7); assay: Effect on SAHA-induced HDAC6 inhibition in p53 null human U937 cells assessed as hyper acetylation of alpha tubulin at 1 uM after 4 hrs by Western blot analysis; type: cell-based
T1 sequence (whole entry): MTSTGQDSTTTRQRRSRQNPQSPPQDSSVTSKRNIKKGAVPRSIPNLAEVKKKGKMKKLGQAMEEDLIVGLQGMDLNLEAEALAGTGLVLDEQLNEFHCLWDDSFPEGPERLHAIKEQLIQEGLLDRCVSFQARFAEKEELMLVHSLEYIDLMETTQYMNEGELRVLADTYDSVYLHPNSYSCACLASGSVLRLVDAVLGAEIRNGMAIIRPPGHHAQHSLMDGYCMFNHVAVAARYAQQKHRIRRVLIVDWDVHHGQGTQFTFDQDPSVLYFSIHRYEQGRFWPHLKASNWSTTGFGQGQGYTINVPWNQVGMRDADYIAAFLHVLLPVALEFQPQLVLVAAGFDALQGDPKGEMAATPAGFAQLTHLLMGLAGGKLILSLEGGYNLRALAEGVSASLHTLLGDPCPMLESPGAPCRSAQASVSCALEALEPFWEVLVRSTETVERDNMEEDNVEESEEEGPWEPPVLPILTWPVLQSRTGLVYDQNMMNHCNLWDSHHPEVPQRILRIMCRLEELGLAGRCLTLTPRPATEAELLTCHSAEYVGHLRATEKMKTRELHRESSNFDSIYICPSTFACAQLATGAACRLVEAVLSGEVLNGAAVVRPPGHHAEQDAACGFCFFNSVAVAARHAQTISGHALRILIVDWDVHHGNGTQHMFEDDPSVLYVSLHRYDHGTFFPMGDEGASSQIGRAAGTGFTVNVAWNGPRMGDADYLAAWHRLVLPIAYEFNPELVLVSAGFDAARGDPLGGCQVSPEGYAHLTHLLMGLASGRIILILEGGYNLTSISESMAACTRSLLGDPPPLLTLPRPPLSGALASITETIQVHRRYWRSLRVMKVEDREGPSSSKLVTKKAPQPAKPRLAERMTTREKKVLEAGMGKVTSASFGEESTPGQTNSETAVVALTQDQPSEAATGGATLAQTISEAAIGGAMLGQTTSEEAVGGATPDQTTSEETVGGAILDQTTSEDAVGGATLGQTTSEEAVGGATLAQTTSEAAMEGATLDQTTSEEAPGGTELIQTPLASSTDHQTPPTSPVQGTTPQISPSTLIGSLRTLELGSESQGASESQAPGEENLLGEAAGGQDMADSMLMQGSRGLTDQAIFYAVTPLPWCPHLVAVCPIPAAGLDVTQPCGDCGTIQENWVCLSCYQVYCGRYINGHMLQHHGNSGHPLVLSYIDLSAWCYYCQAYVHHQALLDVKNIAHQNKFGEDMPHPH
How it was run: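 U937 cells treated at 1 μM for 4 h. Whole-cell lysates run on SDS-PAGE, transferred to PVDF and immunoblotted for acetyl-histone H4, histone H4, acetyl-α-tubulin and β-actin.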

U-937 [9] = assay: Effect on SAHA-induced DNA damage in p53 null human U937 cells assessed as decrease in CHK1 expression level by measuring ratio of CHK1 to beta-actin level at 2 uM after 24 hrs by Western blot analysis relative to control; type: functional
How it was run: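 U937 cells treated 24 h, alone or PL+SAHA. Whole-cell lysates (protease/phosphatase inhibitors) immunoblotted for γH2AX, CHK1, RAD51, Bim and XIAP. Band densitometry normalised to β-actin, then expressed as fold change relative to the untreated control.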

U-937 [10] = assay: Upregulation of Rad51 protein expression in p53 null human U937 cells assessed as ratio of Rad51 to beta-actin level at 2 uM after 24 hrs by Western blot analysis relative to control

SMILES: COc1cc(/C=C/C(=O)N2CCC=CC2=O)cc(OC)c1OCCCCCCC(=O)NO
Activity (MOLM-13): Dose-dependent effect
Activity (U-937 [1]): Dose-dependent effect

pIC50 (U-937 [7]): 6.12
Activity [8]: inactive
SMILES: COc1cc(/C=C/C(=O)N2CCC=CC2=O)cc(OC)c1OC [PIPLARTINE]
Activity (U-937 [2]): Active
Activity (U-937 [3]): Active
CI (U-937 [4]): <0.9
Activity (U-937 [5]): 62.5%
pIC50 [6]: 5.98
pIC50 (CMK): 6.37
Ratio (U-937 [9]): 0.8
Ratio (U-937 [10]): 1.4
